Active and inactive are the calls of the source. The calls are words filed in the database; no cut-off is given here.
Tests used:
Candida albicans [1] = assay: Antifungal activity against Candida albicans DAY185 assessed as truncated hyphae formation at 50 uM after 24 hrs by phase contrast microscopic analysis; assay type: functional, organism-based
Summary of the method: (§1)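 BHI overnight cells washed, suspended in PBS, seeded 1×10^6 cells/well, 37 °C 1 h; non-adherent cells washed off; RPMI 1640 with 2% glucose plus compound in DMSO (1% by vol.), 37 °C up to 24 h; germ tubes/hyphae scored by phase contrast microscopy (×200) at 2.5, 6 and 24 h.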

Candida albicans [2] = assay: Antifungal activity against Candida albicans DAY185 assessed as inhibition of hyphae formation at 50 uM after 6 hrs by phase contrast microscopic analysis; assay type: functional, organism-based; summary of the method: as §1
Candida albicans [3] = assay: Antifungal activity against Candida albicans DAY185 assessed as inhibition of germ tube formation at 50 uM after 6 hrs by phase contrast microscopic analysis; assay type: functional, organism-based; summary of the method: as §1
Candida albicans [4] = assay: Antifungal activity against Candida albicans DAY185 assessed as inhibition of biofilm formation after 48 hrs by XTT assay; assay type: functional, organism-based
Candida albicans [5] = assay: Antifungal activity against Candida albicans DAY185 assessed as inhibition of hyphae formation after 6 hrs by phase contrast microscopic analysis; assay type: functional, organism-based; summary of the method: as §1
Candida albicans [6] = assay: Antifungal activity against Candida albicans DAY185 assessed as lowest compound concentration causing =>80% reduction in cell viability after 48 hrs by XTT assay; assay type: organism-based
MIA PaCa-2 [7] = assay: Cytotoxicity against human MIAPaCa2 after 24 hrs by MTT assay; assay type: cell-based; settings: MIA PaCa-2, 24 h
Summary of the method: (§2)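 MIA PaCa-2 cells, 10^4 per well, attached overnight at 37 °C, 5% CO2; compounds in DMSO added (final DMSO 1% by vol.), 24 h exposure; viability by MTT assay.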

Candida albicans [8] = assay: Antifungal activity against Candida albicans DAY185 assessed as inhibition of biofilm formation at 0.2 to 100 uM administered 6 hrs after microbial seeding in 96-well microplate followed by 48 hrs incubation by XTT assay; assay type: functional, organism-based
Summary of the method: (§3)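 Time-of-addition variant of the biofilm assay: compound 100 to 0.2 μM added at -0.5, 0, 2, 4, 6 or 8 h after seeding in RPMI 1640/MOPS; at 48 h wells washed twice with PBS, biofilm quantified by XTT; triplicate in each of three trials; IC50 for 50% reduction of biofilm formation from curve fitting.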

MIA PaCa-2 [9] = assay: Cytotoxicity against human MIAPaCa2 up to 200 uM after 24 hrs by MTT assay; assay type: cell-based; settings: mia paca-2, 24 h; summary of the method: as §2
Candida albicans [10] = assay: Antifungal activity against Candida albicans DAY185 assessed as inhibition of biofilm formation at 0.2 to 100 uM administered 8 hrs after microbial seeding in 96-well microplate followed by 48 hrs incubation by XTT assay; assay type: functional, organism-based; summary of the method: as §3
Candida albicans [11] = assay: Antifungal activity against Candida albicans DAY185 assessed as inhibition of biofilm formation at 0.2 to 100 uM administered 2 to 4 hrs after microbial seeding in 96-well microplate followed by 48 hrs incubation by XTT assay; assay type: functional, organism-based; summary of the method: as §3

Compound	IC50 (Candida albicans [4])	MIC (Candida albicans [6])	also measured
C/C=C/C=C/C=C/[C@H]1C[C@@H](O)CC(=O)[C@@H]1C [WAIKIALIDE A]	32.4 µM	> 200 µM	Activity (Candida albicans [1]): Active; inhibition (Candida albicans [2]): Active; inhibition (Candida albicans [3]): Active; inhibition (Candida albicans [5]): Dose-dependent effect
CC1(C)C=Cc2c(ccc3c4c([nH]c23)C(C)(C)[C@@H]2C[C@]35CCCN3C(=O)[C@@]2(C4)NC5=O)O1 [STEPHACIDIN A]	55.2 µM	> 200 µM	
CC1(C)C=Cc2c(ccc3c4c([nH]c23)C(C)(C)[C@@H]2C[C@]35CCCN3C(=O)[C@]2(NC5=O)[C@H]4O)O1 [NOTOAMIDE R]	97.3 µM	> 200 µM	
CC1(C)C=Cc2c(ccc3c2[N+]([O-])=C2C(C)(C)[C@@H]4C[C@]56CCCN5C(=O)[C@]4(NC6=O)[C@H]4N5C(=O)[C@@]67CCCN6C(=O)[C@@]56[C@@H]([C@]234)[C@]2(O)C(=[N+]([O-])c3c2ccc2c3C=CC(C)(C)O2)C(C)(C)[C@@H]6C7)O1 [WAIKIALOID B]	46.3 µM	> 200 µM	IC50 (MIA PaCa-2 [7]): 8.2 µM
CC1(C)C=Cc2c(ccc3c2[N+]([O-])=C2C3=C[C@@]34NC(=O)[C@]5(CCCN5C3=O)C[C@H]4C2(C)C)O1 [AVRAINVILLAMIDE]	43.3 µM	> 200 µM	IC50 (MIA PaCa-2 [7]): 11.3 µM
CC1(C)C=Cc2c(ccc3c2NC(=O)[C@@]32C[C@@]34NC(=O)[C@]5(CCCN5C3=O)C[C@H]4C2(C)C)O1 [NOTOAMIDE B]	109 µM	> 200 µM	
C/C=C/C=C/C=C/[C@H]1C[C@@H](O)C[C@@H](O)[C@@H]1C [WAIKIALIDE B]	97 µM	> 200 µM	
CC(C)=CCC/C(C)=C/CC/C(C)=C/CO [FARNESOL]	129 µM	> 200 µM	
CC1(C)C=Cc2c(ccc3c2[N+]([O-])=C2C(C)(C)[C@@H]4C[C@]56CCCN5C(=O)[C@]4(NC6=O)[C@H]4N5C(=O)[C@@]67CCCN6C(=O)[C@@]56[C@H](c5c([nH]c8c9c(ccc58)OC(C)(C)C=C9)C(C)(C)[C@@H]6C7)[C@]234)O1 [WAIKIALOID A]	1.4 µM	> 200 µM	Activity (Candida albicans [1]): Active; inhibition (Candida albicans [2]): Active; inhibition (Candida albicans [3]): Active; inhibition (Candida albicans [4]): Dose-dependent effect; inhibition (Candida albicans [8]): inactive; Activity (MIA PaCa-2 [9]): Non-toxic; inhibition (Candida albicans [5]): Dose-dependent effect; inhibition (Candida albicans [10]): inactive; inhibition (Candida albicans [11]): Active
CC1(C)C=Cc2c(ccc3c2NC(=O)[C@@]32[C@H](O)[C@@]34NC(=O)[C@]5(CCCN5C3=O)C[C@H]4C2(C)C)O1 [SCLEROTIAMIDE]	93.5 µM	> 200 µM	

Reference: ChEMBL document CHEMBL2040763, “Waikialoid A suppresses hyphal morphogenesis and inhibits biofilm development in pathogenic Candida albicans” (J Nat Prod, 2012)
